Reference: ChEMBL document CHEMBL1123394, “Systematic synthesis and biological evaluation of alpha- and beta-D-xylofuranosyl nucleosides of the five naturally occurring bases in nucleic acids and related analogues” (J Med Chem, 1986)
≈ marks a conversion by molar mass, not a printed value.

Assays:
Mus musculus [1] = assay: Toxicity of compound against mice was determined at a concentration of 100 mg/kg; type: organism-based; parameters: dose 100 mg/kg; conditions: in vivo
In short: (§1)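 Swiss mice (20-24 g) received a single intraperitoneal dose of 100-2,000 mg/kg. Compound was suspended in distilled water containing 0.2 g Tween 80 and 0.2 g (carboxymethyl)cellulose per 100 mL. Mice were followed for 14 days for acute toxicity.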

Mus musculus [2] = assay: Toxicity of compound against mice was determined at a concentration of 250 mg/kg; type: organism-based; parameters: dose 250 mg/kg; conditions: in vivo; in short: as §1
Mus musculus [3] = assay: Toxicity of compound against mice was determined at a concentration of 750 mg/kg; type: organism-based; parameters: dose 750 mg/kg; conditions: in vivo; in short: as §1
WI-38 [4] = assay: Concentration required for microscopically detectable alteration of the normal cell morphology in Wi-38 cells.; type: functional; conditions: Homo sapiens
In short: (§2)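 Host-cell morphology inspected microscopically for detectable alteration, with compounds in growth medium at up to 200 or 400 μg/mL.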

[5] = Concentration required for microscopically detectable alteration of the normal cell morphology in PRK cells.; type: functional; conditions: Oryctolagus cuniculus; in short: as §2
Vero [6] = assay: Antiviral activity was measured against forest virus in african green monkey kidney (Vero B) cells.; type: functional; conditions: Chlorocebus sabaeus
In short: (§3)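 Inhibition of virus-induced cytopathogenicity scored in cell culture monolayers. Test compounds dissolved in growth medium at 100, 10, or 1 μg/mL or less.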

Vero [7] = assay: Antiviral activity was measured against Parainfluenza virus-3 in african green monkey kidney (Vero B) cells.; type: functional; conditions: Chlorocebus sabaeus; in short: as §3
[8] = Antiviral activity was measured against Herpes simplex virus (HSV-2 G) in rabbit kidney cells.; type: functional; conditions: Oryctolagus cuniculus; in short: as §3
WI-38 [9] = assay: Antiviral activity was measured against Rhino virus-9 in human diploid (WI-38) cells.; type: functional; in short: as §3
Vero [10] = assay: Antiviral activity was measured against Reo virus-1 in african green monkey kidney (Vero B) cells.; type: functional; conditions: Chlorocebus sabaeus; in short: as §3
Vero [11] = assay: Antiviral activity was measured against Coxsackie virus B4 in african green monkey kidney (Vero B) cells.; type: functional; conditions: Chlorocebus sabaeus; in short: as §3
WI-38 [12] = assay: Antiviral activity was measured against Rhino virus-1A in human diploid (WI-38) cells.; type: functional; in short: as §3
Vero [13] = assay: Concentration required for microscopically detectable alteration of the normal cell morphology in Vero B cells.; type: functional; conditions: Chlorocebus sabaeus; in short: as §2
[14] = Antiviral activity was measured against Herpes simplex virus (HSV-1 KOS) in rabbit kidney cells.; type: functional; conditions: Oryctolagus cuniculus
In short: (§4)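 Inhibition of virus-induced cytopathogenicity in cell culture. Compounds were dissolved in growth medium at 100, 10 or 1 μg/mL or less.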

HeLa [15] = assay: Concentration required for microscopically detectable alteration of the normal cell morphology in HeLa cells.; type: functional; conditions: Homo sapiens; in short: as §2
Vero [16] = assay: Antiviral activity was measured against Sindbis virus in african green monkey kidney (Vero B) cells.; type: functional; conditions: Chlorocebus sabaeus; in short: as §3
HeLa [17] = assay: Antiviral activity was measured against Coxsackie virus B4 in HeLa cells.; type: functional; conditions: Homo sapiens; in short: as §4
[18] = Concentration required to reduce protein synthesis in primary rabbit kidney cells usingi [3H2-4,5]leucine incorporation; type: functional; conditions: Oryctolagus cuniculus, read-out: ID50 (the source's name)
In short: (§5)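 Primary rabbit kidney cells with compounds in growth medium at 100, 10, or 1 μg/mL or less. Cell number and incorporation of [3H-methyl]dThd (DNA), [3H-5]Urd (RNA) or [3H2-4,5]leucine (protein) measured. ID50 taken as the dose giving 50% reduction in cell number or in DNA, RNA or protein synthesis.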

Mus musculus [19] = assay: Efficacy expressed as number of surviving mice infected with herpetic encephalitis at dose of 150 mg/kg; T is Toxic; type: functional, organism-based; parameters: dose 150 mg/kg
[20] = Concentration required to reduce RNA synthesis in primary rabbit kidney cells using [3H-5]-Urd incorporation; type: functional; conditions: Oryctolagus cuniculus, read-out: ID50 (the source's name); in short: as §5
[21] = Concentration required to reduce DNA synthesis in primary rabbit kidney cells using [3H-Methyl]-dThd incorporation; type: functional; conditions: Oryctolagus cuniculus, read-out: ID50 (the source's name); in short: as §5
[22] = Number of living cells on the proliferation of mouse myeloma cells SP2 was measured at concentration 100 ug/mL at 0h.; type: functional
In short: (§6)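 Mouse myeloma SP2 cells seeded at 123 × 10^3 cells and exposed to compound at 1, 10 or 100 μg/mL in growth medium. Living cells counted at 0, 48 and 96 h alongside untreated controls.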

[23] = Antiviral activity was measured against Vaccinia virus in rabbit kidney cells.; type: functional; conditions: Oryctolagus cuniculus; in short: as §4
[24] = dose required to reduce primary rabbit kidney cell growth; type: functional; conditions: Oryctolagus cuniculus, read-out: ID50 (the source's name); in short: as §5
Mus musculus [25] = organism: Mus musculus; assay: Efficacy expressed as number of surviving mice infected with herpetic encephalitis at dose of 75 mg.kg; type: functional
In short: (§7)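 Young mice (10 g) were inoculated intracerebrally with 0.03 mL of herpes simplex virus suspension containing ca. 4 CCID50. Compound was given at 75 or 150 mg/kg per day as two daily intraperitoneal injections for 4 days. Read-out was the number of surviving mice.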

[26] = Number of living cells on the proliferation of mouse myeloma cells SP2 was measured at concentration 100 ug/mL at 96 h.; type: functional; in short: as §6
[27] = Antiviral activity was measured against Vesicular stomatitis virus in rabbit kidney cells.; type: functional; conditions: Oryctolagus cuniculus; in short: as §4
Mus musculus [28] = assay: Efficacy expressed as number of surviving mice infected with herpetic encephalitis at dose of 0 mg/kg; type: functional
[29] = Number of living cells on the proliferation of mouse myeloma cells SP2 was measured at concentration 100 ug/mL at 48 hr.; type: functional; in short: as §6
[30] = Dose required to reduce primary rabbit kidney cell growth; type: functional; conditions: Oryctolagus cuniculus, read-out: ID50 (the source's name); in short: as §5
HeLa [31] = assay: Antiviral activity was measured against vesicular stomatitis virus in HeLa cells.; type: functional; conditions: Homo sapiens; in short: as §4
[32] = Antiviral activity was measured against vesicular stomatitis virus in rabbit kidney cells.; type: functional; conditions: Oryctolagus cuniculus; in short: as §4
[33] = Antiviral activity was measured against vaccinia virus in rabbit kidney cells.; type: functional; conditions: Oryctolagus cuniculus; in short: as §4
Mus musculus [34] = assay: Efficacy expressed as number of surviving mice infected with herpetic encephalitis at dose of 150 mg/kg; type: functional; in short: as §7
Mus musculus [35] = assay: Toxicity of compound against mice was determined at a concentration of 1200 mg/kg; type: organism-based; parameters: dose 1200 mg/kg; conditions: in vivo; in short: as §1
Mus musculus [36] = assay: Toxicity of compound against mice was determined at a concentration of 2000 mg/kg; type: organism-based; parameters: dose 2000 mg/kg; conditions: in vivo; in short: as §1

| SMILES | MCC (WI-38 [4]) | MCC [5] | MCC (Vero [6]) | MCC (Vero [7]) | MCC [8] | MCC (WI-38 [9]) | MCC (Vero [10]) | MCC (Vero [11]) | MCC (WI-38 [12]) | MCC (Vero [13]) | MCC [14] | MCC (HeLa [15]) | MCC (Vero [16]) | MCC (HeLa [17]) | IC50 [20] | IC50 [21] | also measured |
| --- | --- | --- | --- | --- | --- | --- | --- | --- | --- | --- | --- | --- | --- | --- | --- | --- | --- |
| Nc1nc2c(ncn2[C@@H]2O[C@H](CO)[C@H](O)[C@H]2O)c(=O)[nH]1 |  |  |  |  |  |  |  |  |  |  |  |  |  |  |  |  | No. of dead mice (Mus musculus [1]): 2; No. of dead mice (Mus musculus [2]): 5; No. of dead mice (Mus musculus [3]): 8 |
| Cc1cn([C@@H]2O[C@H](CO)[C@@H](O)[C@H]2O)c(=O)[nH]c1=O | > 400 µg/mL | > 400 µg/mL | > 400 µg/mL | > 400 µg/mL | > 400 µg/mL | > 400 µg/mL | > 400 µg/mL | > 400 µg/mL | > 400 µg/mL | > 400 µg/mL | > 400 µg/mL | > 400 µg/mL | > 400 µg/mL | > 400 µg/mL |  |  |  |
| Nc1nc(O)c2ncn([C@@H]3O[C@H](CO)[C@H](O)[C@H]3O)c2n1 | > 400 µg/mL | > 200 µg/mL | > 400 µg/mL | > 400 µg/mL | 70 µg/mL | > 400 µg/mL | > 400 µg/mL | > 400 µg/mL | > 400 µg/mL | > 400 µg/mL | 70 µg/mL | 400 µg/mL | > 400 µg/mL | > 200 µg/mL | 61 µg/mL (≈ 215 µM) | 71 µg/mL (≈ 251 µM) | IC50 [18]: 148 µg/mL (≈ 523 µM); Efficacy (Mus musculus [19]): Toxic; No. of living cells [22]: 0.123; MCC [23]: 10 µg/mL; IC50 [24]: 62 µg/mL (≈ 219 µM); Efficacy (Mus musculus [25]): 3 mg/kg; No. of living cells [26]: 0; MCC [27]: > 200 µg/mL; Efficacy (Mus musculus [28]): 0 mg/kg; No. of living cells [29]: 0.024 |
| Nc1ccn([C@@H]2O[C@H](CO)[C@@H](O)[C@@H]2O)c(=O)n1 [CYTARABINE] |  |  |  |  |  |  |  |  |  |  |  |  |  |  | 0.03 µg/mL (≈ 0.123 µM) | 0.05 µg/mL (≈ 0.206 µM) | IC50 [18]: > 200 µg/mL; IC50 [30]: 0.04 µg/mL (≈ 0.164 µM) |
| Nc1ncnc2c1ncn2C[C@H](O)CO [(S)-DHPA] | > 400 µg/mL | > 400 µg/mL | > 400 µg/mL | > 400 µg/mL | > 400 µg/mL | > 400 µg/mL | 100 µg/mL | 100 µg/mL | 150 µg/mL | > 400 µg/mL | > 400 µg/mL | > 400 µg/mL | > 400 µg/mL | > 400 µg/mL |  |  | MCC (HeLa [31]): 70 µg/mL; MCC [32]: 20 µg/mL; MCC [33]: 20 µg/mL |
| Nc1ccn([C@@H]2O[C@H](CO)[C@H](O)[C@H]2O)c(=O)n1 | 400 µg/mL | > 200 µg/mL | > 200 µg/mL | > 100 µg/mL | 20 µg/mL | > 400 µg/mL | > 100 µg/mL | > 100 µg/mL | > 400 µg/mL | > 200 µg/mL | 20 µg/mL | 200 µg/mL | > 40 µg/mL | > 100 µg/mL | 60 µg/mL (≈ 247 µM) | 84 µg/mL (≈ 345 µM) | IC50 [30]: 72 µg/mL (≈ 296 µM); Efficacy (Mus musculus [34]): 2 mg/kg; No. of dead mice (Mus musculus [1]): 0; No. of dead mice (Mus musculus [2]): 0; MCC [23]: 20 µg/mL; Efficacy (Mus musculus [25]): 1 mg/kg; No. of living cells [26]: 0; MCC [27]: > 100 µg/mL; Efficacy (Mus musculus [28]): 0 mg/kg; No. of dead mice (Mus musculus [3]): 0; No. of living cells [29]: 0.056; No. of dead mice (Mus musculus [35]): 0; No. of dead mice (Mus musculus [36]): 1 |
| Nc1ncnc2c1ncn2C1O[C@H](CO)[C@H](O)[C@H]1O (some centres not stated) | > 400 µg/mL | > 400 µg/mL | > 400 µg/mL | > 400 µg/mL | > 400 µg/mL | > 40 µg/mL | > 400 µg/mL | > 400 µg/mL | > 400 µg/mL | > 400 µg/mL | > 400 µg/mL | > 400 µg/mL | > 400 µg/mL | > 400 µg/mL |  |  |  |
